Reference: ChEMBL document CHEMBL4610044, “Synthesis and biological evaluation of novel indole-pyrazoline hybrid derivatives as potential topoisomerase 1 inhibitors” (Bioorg Med Chem Lett, 2020)
The source made the active and inactive calls. No cut-off for these calls is given here.

Experiments:
Supercoiled DNA [1] = experiment: Binding affinity to supercoiled DNA (unknnown origin) at 50 uM by SPR assay; format: nucleic-acid assay
[2] = target: T1, DNA topoisomerase 1 (Homo sapiens) (UniProt P11387); experiment: Poison activity at Top1 (unknown origin) assessed as decrease in relaxed supercoiled DNA at 25 uM by […] based agarose gel electrophoresis relative to control; design: scale not given: the % may be the effect or the level left
T1 sequence (whole entry): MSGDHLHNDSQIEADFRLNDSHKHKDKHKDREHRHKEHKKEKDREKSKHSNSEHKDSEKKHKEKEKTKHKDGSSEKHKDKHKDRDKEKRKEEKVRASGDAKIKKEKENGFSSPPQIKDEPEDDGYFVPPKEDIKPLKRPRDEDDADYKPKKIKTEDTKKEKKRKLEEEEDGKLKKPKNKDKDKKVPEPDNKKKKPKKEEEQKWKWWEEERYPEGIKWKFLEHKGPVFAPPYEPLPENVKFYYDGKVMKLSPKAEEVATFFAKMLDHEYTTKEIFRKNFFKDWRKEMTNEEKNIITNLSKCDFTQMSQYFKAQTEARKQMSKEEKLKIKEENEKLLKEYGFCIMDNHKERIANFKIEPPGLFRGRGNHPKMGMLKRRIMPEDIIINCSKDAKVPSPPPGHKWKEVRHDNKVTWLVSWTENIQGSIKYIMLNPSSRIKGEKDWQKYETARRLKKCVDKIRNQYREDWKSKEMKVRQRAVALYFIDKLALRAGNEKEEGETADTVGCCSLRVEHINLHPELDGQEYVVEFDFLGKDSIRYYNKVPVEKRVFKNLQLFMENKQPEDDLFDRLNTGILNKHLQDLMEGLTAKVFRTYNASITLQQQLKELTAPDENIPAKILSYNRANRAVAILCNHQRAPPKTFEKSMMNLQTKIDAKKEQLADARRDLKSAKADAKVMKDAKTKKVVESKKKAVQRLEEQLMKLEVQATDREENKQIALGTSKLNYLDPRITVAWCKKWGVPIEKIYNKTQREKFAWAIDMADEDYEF

DNA = experiment: Binding affinity at Escherichia coli pBR322 DNA assessed as unwinding of supercoiled DNA incubated for 30 mins in presence of topoisomerase 1 by agarose gel based electrophoresis; format: nucleic-acid assay
Supercoiled DNA [3] = experiment: Binding affinity to supercoiled DNA (unknown origin) by SPR assay; format: nucleic-acid assay
[4] = target: T1, DNA topoisomerase 1 (Homo sapiens); experiment: Poison activity at Top1 (unknown origin) assessed as increase in supercoiled DNA at 125 uM by ethidium bromide staining based agarose gel electrophoresis relative to control
[5] = target: T1, DNA topoisomerase 1 (Homo sapiens); experiment: Poison activity at Top1 (unknown origin) assessed as decrease in relaxed supercoiled DNA at 300 uM
Outline: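 The screen used a Top1-mediated relaxation assay, with compounds at 300 µM and camptothecin as positive control. Supercoiled and relaxed/Top1-bound DNA were resolved as separate bands on agarose gel.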

[6] = target: T1, DNA topoisomerase 1 (Homo sapiens); experiment: Poison activity at Top1 (unknown origin) assessed as increase in supercoiled DNA by ethidium bromide staining based agarose gel electrophoresis
Outline: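 In a semi-quantitative Top1 relaxation assay, compound was tested at several concentrations, including 25 and 125 µM, and camptothecin at 1, 5, 25 and 125 µM. Supercoiled DNA was quantified from gel bands as a percentage of total DNA.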

[7] = target: T1, DNA topoisomerase 1 (Homo sapiens); experiment: Poison activity at Top1 (unknown origin) assessed as increase in supercoiled DNA at 25 uM by […] relative to control

Cc1ccc(S(=O)(=O)n2cc(C3=NN(c4ccccc4)C(c4ccccc4)C3)c3ccccc32)cc1 (stereo not drawn) was tested, and the Activity (Supercoiled DNA [1]) was “inactive” and the Activity [2] was 40 to 79%.

With O=S(=O)(c1cccc2ccccc12)n1cc(C2=NN(c3ccccc3)C(c3ccc(Cl)cc3)C2)c2ccccc21 (stereo not drawn) the Activity (Supercoiled DNA [1]) was “inactive” and the Activity [2] was < 40%.

In the case of CC[n+]1c(-c2ccccc2)c2cc(N)ccc2c2ccc(N)cc21 [HOMIDIUM BROMIDE], the Activity (DNA) is reported as “Active” and the Kd (Supercoiled DNA [3]) is reported as 1200 nM.

For CC(C)c1ccc(C2CC(c3cn(S(=O)(=O)c4cccc5ccccc45)c4ccccc34)=NN2c2ccccc2)cc1 (stereo not drawn), the Activity (Supercoiled DNA [1]) was “inactive” and the Activity [2] was 40 to 79%.

CC(C)c1ccc(C2CC(c3cn(S(=O)(=O)c4ccccc4)c4ccccc34)=NN2c2ccccc2)cc1 (stereo not drawn) was tested, and the Activity (Supercoiled DNA [1]) was “inactive” and the Activity [2] was 40 to 79%.

With CC[C@@]1(O)C(=O)OCc2c1cc1n(c2=O)Cc2cc3ccccc3nc2-1 the Activity [4] was 48%.

In the case of O=S(=O)(c1cccc2ccccc12)n1cc(C2=NN(c3ccccc3)C(c3cccc4ccccc34)C2)c2ccccc21 (stereo not drawn), the Activity (Supercoiled DNA [1]) is reported as “inactive” and the Activity [2] is reported as < 40%.

For Cc1ccc(C2CC(c3cn(S(=O)(=O)c4ccccc4)c4ccccc34)=NN2c2ccccc2)cc1 (stereo not drawn), the Activity (Supercoiled DNA [1]) was “inactive”, the Activity [5] was “Active” and the Activity [2] was < 40%.

In the case of COc1ccc(C2CC(c3cn(S(=O)(=O)c4ccccc4)c4ccccc34)=NN2c2ccccc2)cc1 (stereo not drawn), the Activity (Supercoiled DNA [1]) is reported as “inactive” and the Activity [2] is reported as 40 to 79%.

COc1ccc(C2CC(c3cn(S(=O)(=O)c4cccc5ccccc45)c4ccccc34)=NN2c2ccccc2)cc1 (stereo not drawn) was tested, and the Activity (Supercoiled DNA [1]) was “inactive” and the Activity [2] was < 40%.

For Brc1ccccc1C1CC(c2c[nH]c3ccccc23)=NN1c1ccccc1 (stereo not drawn), the Activity (Supercoiled DNA [1]) was “inactive”, the Activity [5] was “Active” and the Activity [2] was < 40%.

For O=S(=O)(c1ccccc1)n1cc(C2=NN(c3ccccc3)C(c3ccccc3Br)C2)c2ccccc21 (stereo not drawn), the Activity (Supercoiled DNA [1]) was “inactive” and the Activity [2] was < 40%.

For O=[N+]([O-])c1cccc(C2CC(c3cn(S(=O)(=O)c4ccccc4)c4ccccc34)=NN2c2ccccc2)c1 (stereo not drawn), the Activity (Supercoiled DNA [1]) was “inactive” and the Activity [2] was < 40%.

With O=S(=O)(c1ccccc1)n1cc(C2=NN(c3ccccc3)C(c3ccccc3)C2)c2ccccc21 (stereo not drawn) the Activity (Supercoiled DNA [1]) was “inactive” and the Activity [2] was 40 to 79%.

Cc1ccc(S(=O)(=O)n2cc(C3=NN(c4ccccc4)C(c4ccc(C(C)C)cc4)C3)c3ccccc32)cc1 (stereo not drawn) was tested, and the Activity (Supercoiled DNA [1]) was “inactive” and the Activity [2] was < 40%.

In the case of Cc1ccc(S(=O)(=O)n2cc(C3=NN(c4ccccc4)C(c4ccccc4Br)C3)c3ccccc32)cc1 (stereo not drawn), the Activity (Supercoiled DNA [1]) is reported as “inactive” and the Activity [2] is reported as < 40%.

For O=S(=O)(c1ccccc1)n1cc(C2=NN(c3ccccc3)C(c3ccc(Cl)cc3)C2)c2ccccc21 (stereo not drawn), the Activity (Supercoiled DNA [1]) was “inactive” and the Activity [2] was < 40%.

With COc1cc(C2CC(c3cn(S(=O)(=O)c4ccccc4)c4ccccc34)=NN2c2ccccc2)cc(OC)c1OC (stereo not drawn) the Activity (Supercoiled DNA [1]) was “inactive” and the Activity [2] was 40 to 79%.

In the case of COc1cc(C2CC(c3cn(S(=O)(=O)c4ccc(C)cc4)c4ccccc34)=NN2c2ccccc2)cc(OC)c1OC (stereo not drawn), the Activity (Supercoiled DNA [1]) is reported as “inactive” and the Activity [2] is reported as 40 to 79%.

In the case of O=S(=O)(c1cccc2ccccc12)n1cc(C2=NN(c3ccccc3)C(c3ccccc3)C2)c2ccccc21 (stereo not drawn), the Activity (Supercoiled DNA [1]) is reported as “inactive” and the Activity [2] is reported as < 40%.

For O=S(=O)(c1cccc2ccccc12)n1cc(C2=NN(c3ccccc3)C(c3ccccc3Br)C2)c2ccccc21 (stereo not drawn), the Activity (Supercoiled DNA [1]) was “inactive” and the Activity [2] was < 40%.

With O=S(=O)(c1ccccc1)n1cc(C2=NN(c3ccccc3)C(c3cccc4ccccc34)C2)c2ccccc21 (stereo not drawn) the Activity (DNA) was “inactive”, the Activity [6] was “Dose-dependent effect” and the Activity (Supercoiled DNA [1]) was “inactive”. For the same compound, the Activity [4] was 74%, the Activity [7] was 61% and the Activity [2] was > 80%.

In the case of COc1ccc(C2CC(c3cn(S(=O)(=O)c4ccc(C)cc4)c4ccccc34)=NN2c2ccccc2)cc1 (stereo not drawn), the Activity (Supercoiled DNA [1]) is reported as “inactive” and the Activity [2] is reported as < 40%.

With Cc1ccc(S(=O)(=O)n2cc(C3=NN(c4ccccc4)C(c4cccc5ccccc45)C3)c3ccccc32)cc1 (stereo not drawn) the Activity (Supercoiled DNA [1]) was “inactive” and the Activity [2] was 40 to 79%.
